Experimental findings from PubChem BioAssay are described below.

Each structure is given as a SMILES string. A number with no mark means an inactive call. Records with an inconclusive call do not appear. Calls of active or inactive are those of the source.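 Rule for the calls, unless noted: active = inhibition over a set limit, the all-compound mean plus 3 SD, in both replicate runs; inconclusive = over that limit in just one replicate run; inactive = at or under that limit in both runs.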

A short description of assay [1]: S. cerevisiae growth inhibition in permissive medium (OD615), pilot counter-assay for S. cerevisiae lifespan shortening project, permissive growth control (AID 705;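 active = growth inhibition above 25% in both replicates, a cutoff set 3 SD above the mean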). The settings on record: OD615, 24 h, at 10 µM, active compounds read high. In a few lines: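 System – S. cerevisiae with engineered DeaD lifespan system · Buffer or medium – SC raffinose/galactose permissive medium · Schedule – cells pre-grown 4 h, then 24 h compound exposure, 30 °C humidified · Technique – culture turbidity as optical density at 615 nm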

Assay [2] is described as follows: S. cerevisiae growth inhibition in restrictive medium, OD615, pilot screen, restrictive growth control, yeast lifespan reduction project (AID 706;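 active = growth inhibition above a set limit, 3 SD over mean compound inhibition, in both replicates, cut at about 43% in these data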;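 note: modified DeaD lifespan yeast strain shifted to restrictive glucose medium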). The settings on record: OD615, 48 h, at 10 µM, active compounds read high. A digest of the protocol:
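Material: engineered S. cerevisiae DeaD strain / Medium: glucose-based CSMM-D restrictive medium / Compound: single dose of 10 µM compound final, 0.25% DMSO / Timing: 4 h pre-incubation, 48 h exposure at 30 °C / Technique: OD615 absorbance reading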

The nature of assay [3]: doxorubicin toxicity protection in MRP-1 cells – H69AR cells, CellTiter-Glo, duplicate, MRP-1 activator project, pilot screen (AID 807;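 active = viability increase at or above a cutoff of the median across tested compounds plus 3 SD, cut at about 8.5% in these data, passing the limit was not always enough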;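 note: compound pretreatment 18-22 h then 72 h combined with doxorubicin; 0% = doxorubicin alone and 100% = vehicle without doxorubicin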). The settings on record: H69AR viability with doxorubicin, CellTiter-Glo luminescence; at 10 µM; active compounds read high. On the technique in general: Cellular ATP, detected with luciferase, serves as a proxy for viable cell number.
Assay [4] can be described thus: viability of HCT116 without oncogenic beta-catenin – human colon tumor cells, pilot screen (AID 823;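 active = cell viability at or below a set limit in both duplicate runs, the limit being the all-compound median minus 4 SD, cut at about 23% in these data, passing the limit was not always enough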;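 note: 0% = wells killed by 20 µM Hyamine and 100% = untreated DMSO cell wells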). The settings on record: HCT116 beta-catenin knockout viability, CellTiter-Glo, 60 h; at 10 µM; active compounds read low.
The nature of assay [5]: viability of PTEN-null HCT116 cells – cell-based, HCT116 clonal line, CellTiter-Glo, pilot screen (AID 824;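 active = viability at or below 27.92% in each of two runs, the all-compound median minus 4 SD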;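 note: 0% = 20 µM Hyamine control and 100% = vehicle cell control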). The settings on record: HCT116 PTEN-deleted viability, 60 h, at 10 µM, active compounds read low.
A short description of assay [6]: RAM pathway blockade in budding yeast – dse1pr::URA3 reporter, 5-FOA selection, pilot screen (AID 869).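 Note: 0% = DMSO wells with no growth and 100% = 10 µM 1-NA-PP1 with full growth; RAM network block rescues cells from 5-FOA so hits raise OD615 growth.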 The settings on record: S. cerevisiae dse1pr::URA3 5-FOA growth, OD615, 2 d; at 10 µM; active compounds read high; strain carries analog-sensitive mutant Cbk1 kinase.
Assay [7] can be described thus: RAM signaling pathway blockade in yeast – S. cerevisiae, Pdr1DBD-CYC8 efflux-inhibited sensitized strain, primary screen (AID 1298;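 active = RAM network inhibition above 8.4% in each of two replicates, 3 SD over the compound average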;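 note: 0% = DMSO untreated cells without growth and 100% = 10 µM 1-NA-PP1 full growth; higher means more yeast growth rescued from 5-FOA killing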). The settings on record: S. cerevisiae cbk1-as DSE1-URA3 strain, 5-FOA growth OD615, 2 d; at 50 µM; active compounds read high.

Broadly, the viability is a read-out of living cells in per cent, often relative to untreated cells. One may read the inhibition as the relative decrease from the control value, in per cent. Consider `Cc1cc(/C=N/n2cnnc2)c(C)n1-c1ccc(C(=O)O)cc1`, for which the growth inhibition was 5.52% in assay [1] and -2.69% in assay [2]. In addition, the viability increase in assay [3] is 1.76%. Moreover, the values for the viability in assay [4] and in assay [5] were 102% and 99%, respectively. In addition, in assay [6], the inhibition is 0.98%. Also, in assay [7], the RAM network inhibition was 2.56%.

Consider `O=C(CCn1c(=S)[nH]c2ccccc2c1=O)N1CCOCC1`, for which the figures for the growth inhibition in assay [1] and in assay [2] were -0.255% and 9.25%, respectively. In assay [3], the viability increase was 0.5%. Besides, the viability is 105% in assay [4] and 103% in assay [5]. Besides, the inhibition in assay [6] is 0.715%. The RAM network inhibition in assay [7] was -0.13%.

Take `Cc1ccc(N2CCN(c3cc(C)nc4nc(C)nn34)CC2)c(C)c1`: the growth inhibition in assay [1] is -17.8%; in assay [2], 25.7%. The viability increase in assay [3] is -2.76%. The viability was 83.3% in assay [4] and 75.8% in assay [5]. In addition, the inhibition in assay [6] was -0.325%. Also, the RAM network inhibition in assay [7] is 2.52%.

Consider `Cc1cc(C)c2c(=O)n(CC(=O)N3CCC(N4CCCCC4)CC3)sc2n1`, for which the growth inhibition was 4.7% in assay [1] and 9.28% in assay [2]. Further, the viability increase in assay [3] is -7.14%. Moreover, the viability is 2.7% (active) in assay [4] and 16.2% (active) in assay [5]. Besides, the inhibition in assay [6] was 2.08%. In addition, the RAM network inhibition in assay [7] was 0.2%.

For `CCOC(=O)Cc1nnc(NC(=O)C(CC)Sc2nc(C)cc(=O)[nH]2)s1` (stereo unspecified), the figures for the growth inhibition in assay [1] and in assay [2] were 6.95% and 22.4%, respectively. Moreover, the viability increase in assay [3] was -0.54%. Further, the viability in assay [4] was 83.4%; in assay [5] it was 96.7%. Further, the inhibition in assay [6] was 2.96%. In assay [7], the RAM network inhibition is 2.97%.

On to `Cc1cc(=O)oc2cc(OCC(O)CN3CCN(c4ccc(F)cc4)CC3)ccc12` (stereo unspecified), for which the results for the growth inhibition in assay [1] and in assay [2] were -10.4% and -2.92%, respectively. Besides, the viability increase in assay [3] is -0.12%. The figures for the viability in assay [4] and in assay [5] were 74.5% and 80.8%, respectively. The inhibition in assay [6] is 0.85%. In addition, in assay [7], the RAM network inhibition is -0.18%.

For `Cc1ccc(Nc2cc(C)nc3nc(C)nn23)c(C)c1`, the figures for the growth inhibition in assay [1] and in assay [2] were -9.53% and 8.84%, respectively. The viability increase in assay [3] was -3.9%. Also, the viability in assay [4] was 95.1%; in assay [5], 96.9%. Also, in assay [6], the inhibition is -0.02%. For the same molecule, the RAM network inhibition in assay [7] is -0.78%.

With `COc1cccc(C2NC(=O)NC(C)=C2C(=O)Nc2ccc(C)cc2)c1` (stereo unspecified), the growth inhibition was -9.18% in assay [1] and -12% in assay [2]. Further, the viability increase in assay [3] was 1.54%. Besides, the viability in assay [4] was 106%; in assay [5], 97.6%. Moreover, the inhibition in assay [6] was 0.285%. In assay [7], the RAM network inhibition is 3.39%.

Turning to `CCOc1ccc(-n2c(Cc3cc(=O)[nH]c(=O)[nH]3)nnc2SC(C)C(=O)OC)cc1` (stereo unspecified), the growth inhibition in assay [1] was -4.41%; in assay [2] it was 2.84%. For the same molecule, the viability increase in assay [3] was 0.2%. The values for the viability in assay [4] and in assay [5] were 101% and 103%, respectively. Further, the inhibition in assay [6] was 0.31%. Moreover, the RAM network inhibition in assay [7] was 3.49%.

`COc1cccc(NC(=O)Cn2cc3c(n2)CCCCC3)c1`: the values for the growth inhibition in assay [1] and in assay [2] were -10% and -7.44%, respectively. Further, in assay [3], the viability increase is 0.07%. For the same molecule, the viability was 98.2% in assay [4] and 92% in assay [5]. Further, in assay [6], the inhibition was 1.66%. In addition, the RAM network inhibition in assay [7] was 6.31%.

In the case of `O=C(CSc1nnc(C2COc3ccccc3O2)o1)N1CCCCC1` (stereo unspecified), the growth inhibition is -7.62% in assay [1] and 2.56% in assay [2]. Besides, in assay [3], the viability increase is -0.36%. Besides, the viability in assay [4] was 98.7%; in assay [5], 105%. Also, the inhibition in assay [6] was -0.035%. For the same molecule, in assay [7], the RAM network inhibition was 0.97%.

Consider `COc1ccc(-c2nc(CS(=O)CC(=O)NCC3CCCO3)c(C)o2)cc1` (stereo unspecified), for which the growth inhibition is -7.51% in assay [1] and 15.5% in assay [2]. Further, in assay [3], the viability increase is -2.38%. Also, the viability was 97.8% in assay [4] and 102% in assay [5]. For the same molecule, the inhibition in assay [6] was -0.795%. The RAM network inhibition in assay [7] was 4.03%.

With `COc1ccccc1NC(=O)CSc1nnc(-c2ccco2)n1Cc1ccco1`, the growth inhibition is 1.41% in assay [1] and 1.92% in assay [2]. Also, the viability increase in assay [3] is -3.34%. Further, the viability in assay [4] was 92.8%; in assay [5] it was 90.5%. Also, the inhibition in assay [6] is 1.39%. In assay [7], the RAM network inhibition was 1%.

As to `Cn1c(NC(=O)c2ccccc2F)cc(=O)n(C)c1=O`, the growth inhibition in assay [1] is -0.14%; in assay [2], -2.47%. In addition, the viability increase in assay [3] is 0.23%. Further, the figures for the viability in assay [4] and in assay [5] were 101% and 106%, respectively. Moreover, the inhibition in assay [6] was 0.595%. The RAM network inhibition in assay [7] was -1.63%.

For the molecule `CCCN1CCN(CCCNC(=O)Cn2cc3c(n2)CCCC3)CC1`, the growth inhibition in assay [1] is -3.77%; in assay [2], -2.67%. Further, the viability increase in assay [3] is -0.96%. The viability is 101% in assay [4] and 91% in assay [5]. Also, the inhibition in assay [6] is 0.27%. For the same molecule, the RAM network inhibition in assay [7] was 3.05%.

In the case of `CC1(C)Cc2c(C#N)c(N)sc(=S)c2CO1`, the growth inhibition in assay [1] was 21.9%; in assay [2] it was 67% (active). In addition, in assay [3], the viability increase was -1.77%. Moreover, the results for the viability in assay [4] and in assay [5] were 101% and 106%, respectively. The inhibition in assay [6] was 1.27%. In assay [7], the RAM network inhibition is 2.98%.

`NS(=O)(=O)c1ccc(CCNC2CC(=O)N(CCc3ccccc3)C2=O)cc1` (stereo unspecified): the results for the growth inhibition in assay [1] and in assay [2] were -14.1% and -16%, respectively. In addition, the viability increase in assay [3] is 1.79%. Further, the viability in assay [4] is 98%; in assay [5] it was 99.9%. In addition, the inhibition in assay [6] is 0.24%. For the same molecule, the RAM network inhibition in assay [7] was 1.42%.

Regarding `Cc1ccc2oc(=O)n(CC(=O)O)c2c1`, the values for the growth inhibition in assay [1] and in assay [2] were -6.32% and 5.35%, respectively. In addition, the viability increase in assay [3] was -0.21%. Moreover, the viability in assay [4] is 98.6%; in assay [5], 93.7%. Besides, the inhibition in assay [6] is 1.27%. The RAM network inhibition in assay [7] was -1.2%.
